The values that follow come from article PMC7104417 (ACS chemical neuroscience, 2020).

“And” between values parts separate entries of the source, which are not always exact repeats. Equal values may be shown once. Read-outs that look alike come from different tables or passages of the source.

For orientation: Ki means the dissociation constant of the complex between target and ligand, obtained from inhibition or displacement. By EC50 is commonly meant the concentration at which the effect is half-maximal. Higher therefore signals a less potent agent.

Data set [1] addresses T1, human M1R (Homo sapiens, UniProt P11229).
T1 sequence (P11229 1-460): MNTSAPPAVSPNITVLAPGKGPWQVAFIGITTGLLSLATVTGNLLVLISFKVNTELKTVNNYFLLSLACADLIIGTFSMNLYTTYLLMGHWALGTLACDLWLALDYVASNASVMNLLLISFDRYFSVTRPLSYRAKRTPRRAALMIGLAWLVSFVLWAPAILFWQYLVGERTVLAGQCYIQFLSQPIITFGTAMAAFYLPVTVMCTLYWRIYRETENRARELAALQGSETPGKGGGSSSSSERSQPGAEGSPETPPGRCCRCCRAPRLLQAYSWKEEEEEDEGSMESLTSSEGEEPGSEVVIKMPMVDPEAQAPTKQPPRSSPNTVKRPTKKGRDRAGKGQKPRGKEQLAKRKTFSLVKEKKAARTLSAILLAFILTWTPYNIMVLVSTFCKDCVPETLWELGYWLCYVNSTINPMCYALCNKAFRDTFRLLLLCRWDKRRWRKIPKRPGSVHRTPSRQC
Conditions: cited from earlier work.

For data set [2], the target named is T1, human M1R. It is filed as binding. Conditions: for Displacement of radioligand at M1Rs at highest concentration: 100 μM.
For data set [3] the following is noted: cited from earlier work.
In data set [4] the target is T2, human M2R (Homo sapiens, UniProt P08172).
T2 sequence (P08172 1-466): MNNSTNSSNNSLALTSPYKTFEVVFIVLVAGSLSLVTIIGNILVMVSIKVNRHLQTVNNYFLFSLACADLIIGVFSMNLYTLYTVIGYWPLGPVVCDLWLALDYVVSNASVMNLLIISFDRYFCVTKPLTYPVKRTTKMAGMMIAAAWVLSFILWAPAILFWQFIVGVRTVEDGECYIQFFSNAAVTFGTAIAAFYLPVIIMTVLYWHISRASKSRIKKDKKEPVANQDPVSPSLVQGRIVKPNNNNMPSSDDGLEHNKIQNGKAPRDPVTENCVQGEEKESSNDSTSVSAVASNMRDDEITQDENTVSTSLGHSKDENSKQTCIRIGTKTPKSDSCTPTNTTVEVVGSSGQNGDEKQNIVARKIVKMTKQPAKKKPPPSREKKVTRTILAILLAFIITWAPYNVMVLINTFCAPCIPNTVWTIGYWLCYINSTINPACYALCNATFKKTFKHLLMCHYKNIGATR
Nature of the data set: M2R cAMP signaling. It is filed as cell-based.

The target in another data set is T3, human M1Rs (Homo sapiens, UniProt P11229).
T3 sequence (P11229 1-460): T1 sequence (P11229 1-460)
Nature of the data set: M1R phosphoinositide hydrolysis. Type of data set: cell-based.

The target of data set [5] is T2, human M2R. Nature of the data set: M2R β-arrestin recruitment. It is filed as cell-based. (Activated receptors often draw arrestin, which recruitment assays turn into a signal.)
Data set [6] deals with T2, human M2R. Nature of the data set: [3H]scopolamine radioligand competition binding at M2R. Conditions: for Displacement of radioligand at M2Rs at highest concentration: 100 μM; for Displacement of radioligand at M2Rs at highest concentration / Ki: full dose-response competition binding; for Ki: read-out: Ki at M2Rs.
Data set [7] relates to human M1Rs, M2Rs, M3Rs, M4Rs, and M5Rs. Nature of the data set: Initial [3H]scopolamine displacement screen at each of the five MR subtypes. Type of data set: binding. The note with it: screened at 1 and 10 μM. The procedure, abridged: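 HEK293 cells (passage <20), lipid-transfected with human M1–M5 receptor cDNA; membranes harvested ~48 h later and stored at -80 °C. […] Filtered on GF/B, washed with ice-cold 50 mM Tris pH 7.4, scintillation counted. Affinities estimated from these two concentrations; N=2.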

The next data set has as its system NET. Conditions: cited from earlier work.
For data set [8] the following is noted: cited from earlier work. The source holds these as a separate data set.
Another data set has as its system DAT. The note with it: cited from earlier work.
For data set [9] the following is noted: α-PVP confirmed as only stimulant responsible for intoxication; cited from earlier work.
Setting [10] is: full dose-response competition binding.

Take `CNC(C)C(=O)c1ccc(Br)cc1` (stereo not shown) [4-bromomethcathinone, reference compound]: at human M1R [1], the “Affinity at M1Rs (initial experiments)” value is recorded as “nil affinity”.

Consider `CCCCC(C(=O)c1ccc2c(c1)OCO2)N1CCCC1` (stereo not drawn) [MDPHP, 3,4-methylenedioxy-α-pyrrolidinohexiophenone], for which the “Estimated pKi at M1R” value on human M1R [2] is 5.44. The Ki at human M1R [2] (read-out: Estimated Ki at M1Rs, estimated from 1 and 10 μM screens) was 3.63 µM.

As to `CCCCCC(C(=O)c1ccc2c(c1)OCO2)N1CCCC1` (stereo not drawn) [MDPHPP, 3,4-methylenedioxy-α-pyrrolidinoheptaphenone], the “Estimated pKi at M1R” value on human M1R [2] is 5.22.

For the molecule `CC(C(=O)c1ccc2c(c1)OCO2)N1CCCC1` (stereo not drawn) [MDPPP, 3,4-methylenedioxy-α-pyrrolidinopropiophenone], at human M1R [1], the “Affinity at M1Rs (initial experiments)” value is “nil affinity”.

Regarding `CCCC(C(=O)c1ccc2c(c1)OCO2)N1CCCC1` (stereo not shown) [MDPV, 3,4-methylenedioxypyrovalerone], the “Estimated pKi at M1R” value at human M1R [2] is 5.06. In addition, in data set [3], the “Effect on mitochondrial activity and cellular membranes” value was “not observed”.

In the case of `O=C1CCCN1CC#CCN1CCCC1` [oxotremorine, reference compound], a half-maximal response at human M2R [4] (EC50) required 0.0288 µM. Besides, the “EC80, decrease of forskolin-stimulated cAMP production” value on human M2R [4] (10 μM forskolin) amounted to 0.13 µM. The “EC80, IP1 production” value on human M1Rs came out at 0.5 µM. In addition, on human M2R [5] (concentration used in antagonist tests), the “EC80, β-arrestin recruitment” value came to 10 µM.

For `CCC(C(=O)c1ccccc1)N1CCCC1` (stereo not drawn) [α-PBP, α-pyrrolidinobutiophenone], at human M2R [6], the “Displacement of radioligand at M2Rs at highest concentration” value is “less than 50%”. Also, the Ki on human M2R [6] (interpolated) was determined as 40 µM. Further, the “Displacement of 1 nM [3H]scopolamine from each of the MR subtypes” value in data set [7] is listed as under 5%. For the same molecule, on human M1R [2] (setting [10]), the “Displacement of radioligand at M1Rs at highest concentration” value is given as “less than 50%”.

Regarding `CCCCC(C(=O)c1ccccc1)N1CCCC1` (stereo not drawn) [α-PHP, α-pyrrolidinohexiophenone], on human M2R [4], the “pKb, inhibition of M2R stimulation by oxotremorine (cAMP)” value came out at 6.92 ±0.03. Besides, the “Functional activity at M2R-cAMP signaling pathway” value on human M2R [4] (maximal effect above forskolin alone) is “inverse agonist”. In addition, the Kb on human M2R [4] (read-out: Kb, inhibition of M2R stimulation by oxotremorine (cAMP)) was 0.12 µM; on human M1Rs (read-out: Kb, inhibition of M1R-IP1 production caused by oxotremorine, EC80 oxotremorine (500 nM)), 1.4 µM and 1.38 µM. Moreover, the “Fold increase in M2R affinity compared to α-PPP” value at human M2R [6] (ratio of Ki values) worked out at 302 fold. Further, the Ki at human M2R [6] turned out to be 0.251 µM; on human M1R [2] (read-out: Ki at M1Rs, full dose-response competition binding), 1.6 µM. Further, in the data set with NET, the “Fold higher affinity at NET than α-PPP” value is given as 6 fold. For the same molecule, in data set [8] (fatal cases, as high as), the “Blood concentration, fatal cases” value was at most 2.86 µM. Further, the “Blood concentration, non-fatal case” value in [8] (male admitted to hospital after inhaling only α-PHP) is 1.28 µM. Moreover, in data set [8] (patient admitted to hospital after taking α-PHP), the “Serum concentration, non-fatal case” value is 0.71 µM. For the same molecule, at human M1R [2] (ratio of Ki values), the “Fold increase in M1R affinity from α-PPP” value is reported as 121 fold. Besides, the “pKb, inhibition of M1R-IP1 production caused by oxotremorine” value at human M1Rs (EC80 oxotremorine (500 nM)) was 5.86 ± 0.35. In addition, the “Functional activity at M1R-inositol phosphate signaling pathway” value at human M1Rs (maximal effect lower than basal signaling) is “inverse agonist activity”. For the same molecule, the “Fold higher affinity at DAT than α-PPP” value in the data set with DAT was 81 fold. The “pKb, inhibition of oxotremorine-stimulated β-arrestin recruitment” value at human M2R [5] (EC80 oxotremorine (10 μM)) is on record as 6.30 ± 0.12. On human M2R [5] (relative to basal signaling), the “Functional activity at M2R-β-arrestin recruitment” value is listed as “inverse agonist”.

Regarding `CC(C(=O)c1ccccc1)N1CCCC1` (stereo not drawn) [α-PPP, α-pyrrolidinopropiophenone], at human M2R [6], the “Displacement of radioligand at M2Rs at highest concentration” value is “less than 50%”. In addition, in [7], the “Displacement of 1 nM [3H]scopolamine from each of the MR subtypes” value was under 5%. The “Displacement of radioligand at M1Rs at highest concentration” value on human M1R [2] (setting [10]) is given as “less than 50%”. Moreover, the “Affinity at M1Rs (initial experiments)” value at human M1R [1] was “nil affinity”.

Take `CCCCCCC(C(=O)c1ccccc1)N1CCCC1` (stereo not drawn) [α-PV9, α-pyrrolidinooctanophenone, reference compound]: the “Effect on mitochondrial activity and cellular membranes” value in [3] was “potently decreased mitochondrial activity and severely damaged cellular membranes”.

Consider `CCCC(C(=O)c1ccccc1)N1CCCC1` (stereo not drawn) [α-PVP, α-pyrrolidinopentiophenone], for which, on human M2R [6] (ratio of Ki values), the “Fold increase in M2R affinity compared to α-PBP” value was 49 fold and the “Fold increase in M2R affinity compared to α-PPP” value amounted to 89 fold. Also, the inhibitory constant (Ki) at human M2R [6] came to 0.824 µM. Besides, the “Serum concentration, non-fatal cases” value in data set [8] (non-fatal cases, as high as) was at most 2.6 µM. Further, the “Concentration, postmortem cases” value in [8] (postmortem cases, as high as) is at most 86 µM. Moreover, the “Patients presenting with tachycardia” value in data set [9] is 80%.
